From PubChem BioAssay
CSN inh = inhibitors of CSN-mediated cullin deneddylation, primary screen, biochemical, fluorescence polarization, uHTS; COP9 signalosome complex subunit 5 (Homo sapiens), Q92905; Purified CSN, SCF-Nedd8-OG deneddylation; inhibition, % at 12.5 µM; 0.38% of 360,000 active; AID 651999, 2013;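 active = pattern-corrected inhibition above about 35%, with an unprinted fluorescence ratio check between 0.5 and 1.5, limit read from the data, passing the limit was not always enough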;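 also: 0% = enzyme with substrate and 100% = substrate without enzyme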
Target sequence (Q92905 whole entry, looked up, one chain of several): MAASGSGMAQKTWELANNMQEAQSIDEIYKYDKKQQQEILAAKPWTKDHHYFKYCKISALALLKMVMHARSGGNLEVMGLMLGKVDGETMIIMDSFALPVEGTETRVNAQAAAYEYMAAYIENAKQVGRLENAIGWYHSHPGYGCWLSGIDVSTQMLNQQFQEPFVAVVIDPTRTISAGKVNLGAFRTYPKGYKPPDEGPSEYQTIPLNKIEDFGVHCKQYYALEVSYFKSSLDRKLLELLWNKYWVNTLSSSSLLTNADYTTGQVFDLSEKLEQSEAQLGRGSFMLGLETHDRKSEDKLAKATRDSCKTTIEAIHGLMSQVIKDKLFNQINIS
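Test system: purified human Csn5 enzyme expressed in HEK293T cells. Amount: 0.24 nM enzyme. Reagent: SCFSkp2-Nedd8OG substrate at 10 nM final. Schedule: 90 min incubation of compound, enzyme and substrate at room temperature. Detection: fluorescence polarization. Read-out: % inhibition of substrate cleavage by Csn5.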
Rpn11 block = Rpn11 (PSMD14) deubiquitinase inhibitors, primary screen, biochemical, fluorescence polarization, uHTS; 26S proteasome non-ATPase regulatory subunit 14 (Homo sapiens), O00487; human 26S proteasome, Ub4-pepOG fluorescence polarization; 20S core pre-blocked with epoxomicin; inhibition, % at 20 µM; 0.59% of 360,000 active;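 active = inhibition at 20 µM, scaled to each plate's controls, above about 33%, limit read from the data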
Target sequence (O00487 whole entry, looked up): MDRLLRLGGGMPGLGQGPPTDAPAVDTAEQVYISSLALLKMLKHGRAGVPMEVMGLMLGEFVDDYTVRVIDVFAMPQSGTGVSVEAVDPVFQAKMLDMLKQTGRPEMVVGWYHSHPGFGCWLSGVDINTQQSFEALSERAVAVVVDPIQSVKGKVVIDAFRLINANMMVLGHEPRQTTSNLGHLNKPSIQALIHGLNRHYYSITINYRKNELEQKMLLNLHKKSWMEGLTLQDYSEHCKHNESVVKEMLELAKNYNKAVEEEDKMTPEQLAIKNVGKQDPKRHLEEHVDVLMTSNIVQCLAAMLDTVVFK
HNF4A DNA FP = change in binding of human HNF4A to DNA, primary screen, biochemical, fluorescence polarization, FITC-DNA | 0.3% of 360,000 active | activity change, % at 10 µM | 1 h; in the data active = activity change above about 30%, passing the limit was not always enough
TPT1 inh = Candida albicans TPT1 enzyme inhibitors, primary screen, biochemical, fluorescence polarization; tRNA 2'-phosphotransferase TPT1 (Candida albicans SC5314); recombinant caTPT1, FP RNA substrate dephosphorylation; inhibition, % at 5 µM; AID 1962, 2009; 0.81% of 300,000 active;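 active = inhibition above the mean of all tested compounds plus 3 SD, set per screening campaign, cut at about 24% in these data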;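 also: plate controls were DMSO alone for no effect and ferristatin control at 100 nM for full effect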
Xi reactivation = activators of inactive X chromosome reactivation, primary screen, imaging, XiGFP fibroblasts, GFP high-content imaging, set 2; XiGFP mouse fibroblasts, % GFP-positive cells imaging, 3 d; cells co-treated with 5-aza-dC sensitizer; scaled so ellipticine positive control = 100%; activation, % at 7.58 µM; 0.055% of 360,000 active; AID 743238, 2013;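 active = mean normalized replicate activation at least 10% and every replicate at or above 10%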;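 also: 0% = median of on-plate neutral control wells and 100% = ellipticine 6 µM median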
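System: XiGFP fibroblasts, SV40-immortalized. Medium: DMEM plus 5-aza-dC sensitizer. Doses: single point. Timing: 3 d treatment, 15 min room-temperature fixation. Control set: ellipticine 6 µM.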
aDG glyco act = activators of alpha-DG glycosylation, primary screen, uHTS, Pro5-aDG cells, AlphaScreen; activation, % at 10 µM; alpha-DG glycosylation AlphaScreen (IIH6); 0% Pro5, 100% B10-LARGE cell signal; 0.22% of 360,000 active;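 active = activation of at least 8% versus controls, or a plate z-score of at least 8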;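 also: Pro5 are CHO cells carrying HIG-tagged alpha-DG that lacks glycosylation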
caTPT1 confirm = Candida albicans TPT1 inhibitors, confirmation, biochemical, fluorescence polarization, triplicate. shares compounds with TPT1 inh. recombinant caTPT1, RNase T1 coupled. inhibition, % at 5 µM. 74% of 2,400 active. AID 2149, 2009;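 active = inhibition above the primary screen limit, the mean inhibition of all tested compounds plus 3 SD, cut at about 25% in these data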
RNase T1 inh = RNase T1 inhibitors, counter-screen for TPT1 inhibitor project, biochemical, fluorescence polarization. shares compounds with TPT1 inh. RNase T1 cleavage, 1536-well. inhibition, % at 5 µM. 83% of 2,400 active. AID 2153, 2009;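 active = inhibition above the solvent-only control well mean plus 3 SD, limit set per screening run, cut at about 23% in these data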;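 also: plate controls were DMSO wells with enzyme for no effect and wells without RNase T1 for full effect; inhibitors block cleavage so intact labeled substrate keeps polarization high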
Rpn11 inh conf = Rpn11 (PSMD14) deubiquitinase inhibitors, confirmation, biochemical, fluorescence polarization, single concentration; shares compounds with Rpn11 block; purified human 26S proteasome, Ub4-pepOG fluorescence polarization; proteasome pretreated with epoxomicin; inhibition, % at 20 µM; 29% of 1,900 active
MMP-2 counter-1 = MMP-2 enzyme inhibition, confirmation, counter-screen for RPN11 inhibitor project, biochemical, fluorescence, single concentration. inhibition, % at 20 µM. shares compounds with Rpn11 block. 4% of 1,900 active. recombinant MMP-2, FRET peptide cleavage fluorescence. AID 602330, 2012;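 also: human MMP-2 activated beforehand with APMA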
Thrombin inh = bovine thrombin protease inhibition, confirmation, counter-screen for Rpn11 inhibitor project, biochemical, fluorescence polarization, single concentration. AID 602333, 2012. inhibition, % at 20 µM. 13% of 1,900 active. shares compounds with Rpn11 block. bovine thrombin cleavage of Ub4-pepOG;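 active = mean inhibition at least 40% at 20 µM, or signal 3 deviations below plate average, so some actives read negative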;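 also: plate controls were thrombin with DMSO for no effect and buffer wells lacking thrombin for full effect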
CSN deneddyl val = Csn5 deneddylation inhibitors, confirmation, biochemical, fluorescence polarization, single concentration, SCF-Nedd8OG substrate. inhibition, % at 16.6 µM. AID 720654, 2013. 62% of 540 active. Csn5 deneddylation of SCF-Nedd8OG, 90 min. shares compounds with CSN inh; in the data active = inhibition above about 50%;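 also: 0% = DMSO with enzyme and 100% = no enzyme wells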
MMP-2 counter-2 = MMP-2 protease inhibition counter-screen, confirmation, counter-screen for CSN deneddylation inhibitor project, biochemical, fluorescence, single concentration | shares compounds with CSN inh | recombinant MMP-2, FRET substrate fluorescence, 60 min | inhibition, % at 16.6 µM | 33% of 540 active | AID 720655, 2013;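 active = corrected plate-normalized z-score of 5 or more, or -5 or less, or inhibition of 15% or more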;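 also: plate controls were DMSO wells with enzyme for no effect and buffer wells lacking MMP-2 for full effect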
Thrombin cntr = thrombin (bovine) inhibition, counter-screen for CSN hits | inhibition, % at 16.6 µM | AID 720656 | bovine thrombin cleavage of Ub4-pepOG, fluorescence polarization | shares compounds with CSN inh | 49% of 540 active;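 active = inhibition at or above a set limit, with a fluorescence interference ratio between 0.5 and a set maximum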
* hit, by the source's call; ? = inconclusive; . = not tested or not shown. The list is not random: actives were taken first. Their share in the collection is about 1.3%. Rule as the data show it, unless noted: active = inhibition above about 40%; inactive = the rest.

SMILES	CSN inh	Rpn11 block	HNF4A DNA FP	TPT1 inh	Xi reactivation	aDG glyco act	caTPT1 confirm	RNase T1 inh	CSN deneddyl val	MMP-2 counter-2	Thrombin cntr	others
Cc1cc(/C=C2\SC(=S)N(C)C2=O)c(C)n1-c1cccc(O)c1	37*	.	72*	78*	0	1	114*	117*	71*	4	94*
COc1ccccc1C(=O)NNC(=O)c1cccc(Cl)c1	1	2	0	0	0	1	.	.	.	.	.
COc1ccc2nc(N3C(=O)/C(=C/c4ccccc4)NC3=S)sc2c1	95*	.	108	111*	0	0	115*	119*	92*	-12	74*
Cn1c(-c2ccc(C=O)s2)nc2c3ccccc3c3ccccc3c21	47*	-14	-40	34*	.	0	52*	63*	.	-18	-72
Clc1ccccc1-c1nnc2sc(CCc3ccccc3)nn12	-4	-9	-5	0	.	0	.	.	.	.	.
C[C@@H]1CN([C@@H](C)CO)C(=O)Cc2cc(NC(=O)c3ccncc3)ccc2O[C@H]1CN(C)Cc1ccc(C(F)(F)F)cc1	.	.	.	.	-1	.	.	.	.	.	.
N=C1/C(=C/c2ccc(-c3cccc(C(=O)O)c3)o2)C(=O)N=C2SC=C(c3ccccc3)N12	77*	132*	-11	74*	0	0	84*	92*	.	.	.	Rpn11 inh conf=152*;MMP-2 counter-1=11;Thrombin inh=51*
COc1cc(/C=C(/C#N)C(=O)NC(C)c2ccccc2)cc(OC)c1O (stereo unspecified)	18	71*	3	66*	0	0	107*	108*	.	.	.	Rpn11 inh conf=22;MMP-2 counter-1=-12;Thrombin inh=8
c1ccc(-c2nc3c4ccccc4ccn3c2CC2CCCCC2)cc1	2	.	0	.	1	4	.	.	.	.	.
CNC(=O)C[C@H]1CC[C@@H]2[C@@H](COc3ccc(NC(=O)c4ccc(C(F)(F)F)cc4)cc3C(=O)N2C)O1	.	.	.	.	0	.	.	.	.	.	.
O=C(O)COc1ccccc1/C=C1\SC(=S)N(NC(=O)c2ccccc2O)C1=O	16	41*	8	31*	0	0	31*	40*	.	.	.	Rpn11 inh conf=58*;MMP-2 counter-1=-9;Thrombin inh=54*
COc1ccc2o/c(=N/NC(=O)c3cccs3)c(C(N)=O)cc2c1	18	44*	15	52*	0	0	68*	79*	.	.	.	Rpn11 inh conf=70*;MMP-2 counter-1=-28;Thrombin inh=43*
C[C@@H]1CN(C)C(=O)c2cc(N(C)C)ccc2O[C@@H]1CN(C)C	.	.	.	.	0	.	.	.	.	.	.
O=[N+]([O-])c1ccc(N/N=C/c2ccc[nH]2)cc1	16	67*	34	64*	?	1	65*	76*	.	.	.	Rpn11 inh conf=51*;MMP-2 counter-1=30;Thrombin inh=34
C[C@H](CO)N1C[C@H](C)[C@H](CN(C)S(=O)(=O)c2cccs2)Oc2ccc(NS(C)(=O)=O)cc2C1=O	.	.	.	.	0	.	.	.	.	.	.
O=c1[nH]c2ccc(Cl)cc2c(-c2ccccc2)c1SC(=S)N1CCCCC1	5	31	-3	-3	.	0	.	.	.	.	.
CN(C)c1ccc(C=c2c3cc([N+](=O)[O-])ccc3n3c2cc(-c2ccccc2)[n+]3C)cc1	5	30	4	.	0	-1	.	.	.	.	.
Cc1ccc(-c2nc(Nc3cccc(C)c3)sc2CC(=O)O)cc1	19	24	5	11	0	0	.	.	.	.	.
Cc1sc(NC(=S)NC(=O)c2ccccc2)c(C#N)c1C	0	4	-1	2	.	0	.	.	.	.	.
COc1ccccc1Cc1c(-c2cccc(Br)c2)nc2ccc(Br)cn12	12	17	20	.	0	0	.	.	.	.	.
COc1nc(-c2ccc(C)cc2)ccc1-c1noc(-c2cccnc2)n1	5	13	11	1	.	0	.	.	.	.	.
Nc1ccc(C(=O)N/N=C/c2ccc(N3CCOCC3)s2)cc1	3	6	3	.	0	0	.	.	.	.	.
CCOCCCNc1nc2c(C)cccn2c(=O)c1/C=C1\SC(=S)N(CC(C)C)C1=O	47*	75*	57*	52*	.	0	76*	95*	76*	-5	20*	Rpn11 inh conf=91*;MMP-2 counter-1=60*;Thrombin inh=72*
COc1cc(C2C(C#N)=C(N)Oc3c2oc(CO)cc3=O)ccc1OC(C)C (stereo unspecified)	3	-2	-2	-2	.	0	.	.	.	.	.
